UPR CHOP act: activators of apoptotic arm of unfolded protein response (CHOP); 0.34% of 330,000 active; CHO-CHOP luciferase reporter, UPR activation, luminescence; percent of tunicamycin response over DMSO baseline; activation, % at 10 µM; AID 449763;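 active = at 10 µM dose, activation of 40% or more, normalized to positive control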;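 also: 100% = tunicamycin at 10 µg/mL and 0% = DMSO alone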
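measured by = luciferase luminescence | assay system = CHO-CHOP cells, stable luciferase reporter of PERK-eIF2a-CHOP signalling | amount = 500 reporter cells seeded per well | timing = 6 h compound exposure at 37 °C after overnight seeding | controls = positive tunicamycin 10 µg/mL, negative DMSO alone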
CHOP inhibitor: inhibitors of CHOP induction in ER stress response; CHO-K1 CHOP-promoter luciferase, tunicamycin-induced, 15-18 h; inhibition, % at 10 µM; 3.8% of 220,000 active; AID 2732;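 active = compounds that reduced the stress-induced luciferase reporter signal by more than about 70% of percent inhibition, limit read from the data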;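 also: 0% = tunicamycin plus vehicle and 100% = wells without tunicamycin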
UPR XBP1 act: adaptive UPR (XBP1) activation | CHO-XBP1 luciferase reporter, IRE1-XBP1 UPR activation, luminescence; percent of tunicamycin response, DMSO as zero | activation, % at 20 µM | 0.33% of 330,000 active | AID 463104;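 active = versus positive control, 20 µM dose yields 30% or more activation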;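 also: 100% = tunicamycin at 10 µg/mL and 0% = DMSO only wells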
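Material: CHO cell line with stable XBP1 luciferase reporter; schedule: 16-18 h cell attachment at 37 °C, then 6 h compound exposure; signal: glow luminescence from Steady-Glo reagent; medium: serum-containing F12 medium, 10% FBS; benchmarks: tunicamycin 10 µg/mL and vehicle-only wells; read-out: percent activation relative to tunicamycin reference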
TbMetRS inhib: Trypanosoma brucei MetRS inhibition | purified T. brucei MetRS, ATP depletion, Kinase-Glo luminescence | inhibition, % at 11.9 µM | 0.4% of 360,000 active | AID 624268;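 active = inhibition above a per-plate cutoff of the control wells' mean inhibition plus 3 SD, cut at about 5.5% in these data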;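 also: 0% = DMSO wells median and 100% = median of wells with control inhibitor compound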
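Material: T. brucei methionyl-tRNA synthetase, purified; reagent: substrates ATP, L-methionine and bulk Escherichia coli tRNA; dosing: 11.9 µM single point; timing: 15 min plus 2 h at 25 °C; detection: luminescence of leftover ATP; evaluation: % inhibition; control set: DMSO-only wells as low control; replicates: singlicate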
V-ATPase pHluor: yeast V-ATPase proton transport regulation by pHLuorin | S. cerevisiae, pHLuorin cytosolic pH fluorescence | 0.37% of 350,000 active | AID 504577 | response, % at 10 µM; in the data active = response mostly above about 7.3%, no sharp cut-off; inactive = mostly below about 5.4%; also: actives read high
Numbers without * were called inactive; / = not tested or not shown. This is one part of a sample in which hits are shown more often than they occur.

SMILES	UPR CHOP act	CHOP inhibitor	UPR XBP1 act	TbMetRS inhib	V-ATPase pHluor
CCCNC(=O)c1ccc2c(=O)c(O)c(-c3ccc(C)cc3)[nH]c2c1	1	35	0	0	2
O=C(Nc1ccc(-c2csc(Nc3ccc(Cl)cc3)n2)cc1)c1cccc(C(F)(F)F)c1	3	49	5	/	/
CCN(CC)C(=O)c1ccc(S(=O)(=O)N2CCC(c3nc4ccccc4s3)CC2)cc1	3	74*	-2	-1	-2
O=C1C(Cl)=C(NCCc2ccccc2)C(=O)c2ccccc21	/	/	/	0	12*
O=C(N/N=C/c1cc(Cl)ccc1O)c1ccncc1	0	72*	-1	0	1
CC1=CC(=O)C2=C(C)CCC3C(C)C(=O)OC3C12 (stereo not drawn)	/	/	/	0	/
CC(NCC(O)COC1CCC(C(C)(C)C)CC1)c1ccccc1 (stereo not drawn)	1	90*	2	0	1
COc1ccc(NC(=O)Nc2nnc(-c3cccs3)s2)cc1	4	88*	1	-2	-3
CC(C)(C)c1cc(NC(=O)Nc2ccc(Br)cc2Cl)no1	2	9	4	0	1
COc1ccc(OC)c(C(=O)Nc2ccc3[nH]ccc3c2)c1	4	/	4	0	0
CC(OC(=O)CCCN=C1NS(=O)(=O)c2ccccc21)C(=O)Nc1ccc(F)c(F)c1F (stereo not drawn)	-1	/	0	0	3
CCOc1ccc(Oc2c(/C=N/NC(=O)COc3ccccc3OC)c(C)nn2-c2ccccc2)cc1	1	85*	3	-1	0
O=c1[nH]c(Cc2ccccc2)nc2scc(-c3ccccc3)c12	-2	80*	0	-1	1
O=C(c1cc2n(n1)C(C(F)(F)F)CC(c1ccco1)N2)N1CCc2ccccc2C1 (stereo not drawn)	0	83*	4	0	5
CCCC(=O)Nc1cc(-c2nnc(OC)c3ccccc23)ccc1N1CCCCC1	-1	72*	1	/	/
C=C(C)COc1ccc(-c2nc(N)nc(C)c2Oc2ccccc2OC)c(O)c1	-1	85*	0	-1	-1
CCN(CC)c1nc(Nc2ccc(Cl)cc2)nc(OCC#N)n1	-1	93*	4	0	-3
CC(C)CCn1c(Oc2ccc(Cl)cc2)nc2c1c(=O)n(C)c(=O)n2C	5	76*	-3	-1	5
CCc1nc(NCCC(C)C)c2nnn(Cc3ccccc3)c2n1	-1	/	-3	0	-4
CCN1C(=O)[C@H]2[C@@H](c3ccc(OC)cc3)N[C@]3(CCCN(Cc4ccc(C)cc4)C3=O)[C@H]2C1=O	/	/	/	0	0
CSc1ncccc1C(=O)Nc1nc2c(C)cccc2s1	3	86*	1	-1	4
CC1CCc2cc(F)cc3c(O)c(C(=O)NCC4CCCO4)c(=O)n1c23 (stereo not drawn)	-2	77*	-2	0	-1
CCCCOc1ccc(CSC(=N)N)cc1Cl	1	13	3	0	-2
CCOC(=O)C1=C(c2ccccc2)NC(SCC(=O)Nc2cccc(C)c2)=C(C#N)C1c1ccco1 (stereo not drawn)	-1	99*	0	0	1
CC1=Nn2c(nnc2-c2ccccc2F)SC1	1	-16	1	-1	15*
SMILES	UPR CHOP act	CHOP inhibitor	UPR XBP1 act	TbMetRS inhib	V-ATPase pHluor
COc1ccc(C2=NOC(C(=O)Nc3ccc(C(C)=O)cc3)C2)cc1OC (stereo not drawn)	4	-49	1	-1	1
CCN(CC)c1ccc2c(Cl)cc(=O)oc2c1	5	94*	0	/	/
COc1ccc2cc3c(N)nn(C(=O)c4ccccc4Cl)c3nc2c1	-4	77*	-1	-1	2
Cc1ccc(Nc2nc(N)c([N+](=O)[O-])c(NCc3ccco3)n2)cc1C	5	79*	3	0	2
O=C(COC(=O)c1ccccc1C(F)(F)F)NC(=O)NCc1ccco1	1	/	2	0	2
COc1ccc(-c2nnc(S/C(=C/c3ccc(Cl)cc3)C(=O)O)o2)cc1	1	11	-3	0	-1
O=C(N/N=C/c1ccc(F)cc1)c1ccccc1	2	-20	-2	-1	6
CCCCCCN1CCN(C2CN(Cc3ccc(F)cc3)S(=O)(=O)C2)CC1 (stereo not drawn)	/	/	/	-1	/
COc1ccc(CCCNC(=O)C2(C)Cc3c(-c4ccc5c(c4)OCO5)ccnc3O2)cc1 (stereo not drawn)	/	/	/	0	/
CCOC(=O)c1c(NC(=O)Cn2cnc3scc(-c4ccc(C)cc4)c3c2=O)sc(C)c1C	3	19	0	-1	2
COc1ccccc1C/C(N)=N/OC(=O)c1ccc(C)c([N+](=O)[O-])c1	-1	28	5	0	-2
COCCn1c(SCC(=O)NC2CC2)nc2ccccc21	0	/	0	0	0
CC(NC(=O)c1cccc(S(=O)(=O)N2CCN(Cc3ccccc3)CC2)c1)c1ccccc1Cl (stereo not drawn)	/	/	/	0	-2
O=C(Nc1nc2ccccc2s1)c1ccc(N2CCCCC2)c([N+](=O)[O-])c1	3	79*	3	0	2
Oc1ccc(COCc2ccccc2)c2cccnc12	74*	/	11	-2	2
COc1ccc(/C=N/NC(=O)COc2ccc(Cl)cc2Cl)cc1Cn1nc(C)cc1C	-1	93*	-1	6	2
CCOC(=O)c1c(C)oc2c1cc(O)c1ccccc12	5	77*	4	-1	7
CCc1c(C)nc(SCC(=O)N2CCCCC2C)[nH]c1=O (stereo not drawn)	2	20	0	0	-3
O=C(Nc1nccs1)c1c(O)c2c([nH]c1=O)CCCC2	6	-15	-1	0	-2
CC(C)(C)c1ccc(C(=O)N/N=C/c2cccc(Cl)c2)cc1	5	-20	2	0	-1
O=C(C[C@@H]1C/C=C\C[C@@H](Cc2ccc(F)cc2)C(=O)OC[C@@H](Cc2ccccc2)NC1=O)N[C@H](CO)Cc1ccccc1	0	/	0	0	3
CC1(C)OC(=O)C(=CNC(=O)c2c(F)cccc2F)C(=O)O1	-3	73*	-3	-1	6
Cc1cc(C)c2cc(CN(Cc3nnnn3C3CCCCC3)CC3CCCO3)c(=O)[nH]c2c1 (stereo not drawn)	-1	71*	-2	-1	0
OC1(c2cccc(C(F)(F)F)c2)CCN(c2ccc(-c3ccccc3)nn2)CC1	5	85*	-2	0	-2

Screening data (PubChem BioAssay)
